Bioassay records deposited in PubChem BioAssay by The Scripps Research Institute Molecular Screening Center.
Most compounds without a hit are left out; they make up all but 1.2% or so of the library.
TRPML3 agonist: human TRPML3 channel agonists, primary screen, cell-based, HEK293 TRPML3-YFP, Fluo-8 calcium fluorescence, 3 µM; 100% = the carbachol control signal; activation, % at 3 µM; hit rate 0.29% among 220,000;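 active = activation above its plate's cutoff, the mean activation of the plate's test wells plus 3 SD, cut at about 12% in these data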
Target sequence (Q8TDD5 whole entry, looked up): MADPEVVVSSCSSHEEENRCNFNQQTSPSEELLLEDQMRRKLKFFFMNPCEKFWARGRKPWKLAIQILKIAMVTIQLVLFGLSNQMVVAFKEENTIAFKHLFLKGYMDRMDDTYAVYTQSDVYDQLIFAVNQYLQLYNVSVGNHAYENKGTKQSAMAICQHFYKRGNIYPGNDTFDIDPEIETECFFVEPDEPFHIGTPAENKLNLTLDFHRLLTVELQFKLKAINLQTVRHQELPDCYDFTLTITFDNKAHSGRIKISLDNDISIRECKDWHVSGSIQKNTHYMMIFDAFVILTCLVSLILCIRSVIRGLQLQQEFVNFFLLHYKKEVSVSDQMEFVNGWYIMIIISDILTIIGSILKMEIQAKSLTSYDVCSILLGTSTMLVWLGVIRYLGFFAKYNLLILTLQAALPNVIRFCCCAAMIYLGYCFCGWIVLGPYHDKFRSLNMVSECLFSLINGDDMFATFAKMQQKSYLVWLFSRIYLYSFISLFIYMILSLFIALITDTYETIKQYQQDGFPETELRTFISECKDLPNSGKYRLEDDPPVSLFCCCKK
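Test system: TRPML3-YFP stable HEK293 cells. Doses: single point at 3 µM. Incubation: dye loading 1 h 37 °C then 30 min ambient, 125 s read. Signal: Fluo-8 calcium dye fluorescence, ex 470-495, em 515-575 nm. Measure: percent activation from peak-to-basal fluorescence ratio, scaled between DMSO and carbachol.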
CHO-K1 Ca ag: counter-screen for M1 agonists: effect in parental CHO-K1 cells. activation, % at 3 µM. Fluo-8 calcium fluorescence; scaled to maximal ATP response, vehicle zero. AID 602248, 2012. hit rate 0.48% among 360,000; in the data active = activation above about 15%;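 also: untransfected CHO-K1 host cells lacking M1 receptor as counterscreen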
CHO-K1 Ca antag: M1 antagonist counterscreen hit in parental CHO-K1 cells; hit rate 0.6% among 360,000; ATP-induced calcium, Fluo-8 fluorescence; AID 602250; inhibition, % at 3 µM;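 active = inhibition above a per-plate cutoff, the plate's mean sample inhibition plus 3 SD, cut at about 24% in these data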
M1 PAM parental: nonselective calcium activators in parental CHO-K1 cells, primary screen, counter-screen for M1 PAM project, cell-based, Fluo-8 calcium fluorescence, full deck, 1536-well | ATP EC20; 0% at ATP EC20, 100% at ATP max | activation, % at 3 µM | hit rate 0.02% among 360,000;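 active = activation above the run cutoff, the mean activation of all test compounds plus 3 SD, cut at about 40% in these data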;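 also: peak over basal fluorescence ratio in a 140 s read after ATP addition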
TRPN1 ag: zebrafish TRPN1 channel agonists, primary screen, cell-based, HEK293, calcium fluorescence; transient receptor potential cation channel N1 (TRPN1/NompC), Danio rerio; HEK293 zebrafish TRPN1-YFP, Fluo-8 calcium fluorescence; 100% = response to 87 µM carbachol; activation, % at 3 µM; hit rate 0.18% among 220,000; AID 1424, 2008;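 active = activation above its plate's cutoff, the mean activation of test wells on that plate plus 3 SD, cut at about 19% in these data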
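Control set: carbachol 87 µM as high control, DMSO as low control; system: HEK293 stable line with zebrafish TRPN1-YFP; read-out: % activation versus carbachol response; detection: intracellular calcium fluorescence with Fluo-8; doses: single test compound dose, 3 µM nominal, 0.3% DMSO; schedule: dye 1 h 37 °C plus 30 min RT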
Hits are given with their value; i = inactive; nt = not tested or not shown.

SMILES	TRPML3 agonist	CHO-K1 Ca ag	CHO-K1 Ca antag	M1 PAM parental	TRPN1 ag
Cc1ccccc1-c1nnn(Cc2cccc(S(=O)(=O)N3CCOCC3)c2)n1	nt	15	i	i	nt
C/C(=N/NC(=O)CNC(=O)c1cccc(F)c1)c1ccc2c(c1)CCCC2	i	i	i	i	i
CCOC(=O)c1c(C)[nH]c(C(=O)OCC(=O)Nc2cc(Cl)ccc2OC)c1C	i	i	i	i	i
O=C(O)c1nn(CC(=O)N2CCCCCC2)c(=O)c2ccccc12	i	16.3	i	i	i
CCOC(=O)c1sc(-c2ccccn2)nc1C	i	16	i	i	i
COCc1cc(C)nc2sc3c(=O)n(Cc4ccco4)nnc3c12	i	i	26	i	i
Cc1ccc(C(O)c2ncc(-c3cccc4ccccc34)[nH]2)cc1F (centres undefined)	nt	i	i	i	nt
CC(C(=O)NC(C)(C)C)N(Cc1cccs1)C(=O)CCN1CCc2ccccc21 (centres undefined)	i	22.5	i	i	i
COc1ccc(/C=C2\CCc3c2nc2ccccc2c3C(=O)O)cc1OC	i	i	i	i	i
CC1=C(C(=O)N(C)C)CC(CC(=O)NCc2cccs2)C(=O)N1Cc1ccc(C(C)(C)C)cc1 (centres undefined)	nt	i	i	i	nt
Cc1ccc(CC(=O)Nc2cccc([N+](=O)[O-])c2)cc1	i	18	i	i	i
CCn1nc(C(=O)Nc2ccccc2N2CCCC2)c2ccccc2c1=O	nt	17.0	i	i	nt
O=C(NC1CCN(Cc2ccccc2)CC1)c1ccc(CS(=O)c2ccccc2Cl)o1 (centres undefined)	nt	i	i	i	nt
S=C(NCc1ccc(Cl)cc1)Nc1ccccc1	i	i	i	i	i
Cc1c(C(=O)NCc2cccc([N+](=O)[O-])c2)sc(=O)n1Cc1ccc(C(C)C)cc1	nt	i	i	i	nt
Cn1c(N)c(C(=O)COC(=O)c2cccc(S(=O)(=O)N3CCCCC3)c2)c(=O)n(C)c1=O	i	i	29.3	i	i
Cc1cc(/C=N/NC(N)=S)c(O)c(/C=N/NC(N)=S)c1	15.8	i	i	i	41.2
Cc1cc2c(c(=O)n1Cc1ccco1)C(c1cccnc1)C(C#N)=C(N)O2 (centres undefined)	i	i	26	i	i
Cc1ccccc1CN1CCN(CC(=O)NCCCN2CCN(c3ccc(F)cc3)CC2)C1=O	i	i	29	i	i
CS(=O)(=O)NCCNc1ncc(C(F)(F)F)cc1Cl	i	i	i	i	i
COc1ccc(OC)c(S(=O)(=O)n2nnc3ccccc32)c1	i	i	i	i	i
CC1(C(=O)NCC2CC2)Cc2c(-c3cccc(C(F)(F)F)c3)ccnc2O1 (centres undefined)	nt	i	i	i	nt
Cc1cc2nc(-c3nnnn3C3CCCCC3)c(=O)[nH]c2cc1C	nt	i	i	i	nt
CC[n+]1c(/C=C/N(C)c2ccccc2)oc2ccc(Cl)cc21	i	i	i	i	i
Cc1cc(=O)oc2ccc(OCC(=O)N(Cc3ccc(F)cc3)Cc3ccco3)cc12	i	i	37.5	i	i
SMILES	TRPML3 agonist	CHO-K1 Ca ag	CHO-K1 Ca antag	M1 PAM parental	TRPN1 ag
O=C(N/N=C/c1c(O)ccc2ccccc12)c1cccnc1	nt	i	i	i	nt
CNc1ncnc2c1ncn2[C@H]1CN(C2CCCC2)C[C@@H](CO)O1	nt	i	i	i	nt
COc1ccc(C)cc1S(=O)(=O)N(C)CC(=O)NC1CCCCC1	i	i	i	i	i
Cc1ccc(Oc2ccc(NC(=O)c3ccco3)cc2)cc1	i	i	27	i	i
CCc1nnc(NC(=O)C2CCCN2C(=O)Nc2ccc(C)cc2)s1 (centres undefined)	nt	i	i	i	nt
COc1ccc(C(=O)N2CCN(S(=O)(=O)c3ccc(F)cc3)CC2)cc1OC	i	20	i	i	i
CSc1nsc(SC)c1NC(=O)Nc1ccccn1	i	i	i	49	i
S=C(NCc1ccc(Cl)cc1)Nc1ccncc1	nt	20.7	30.6	i	nt
CC(=O)c1cccc(NC(=O)Nc2cccs2)c1	i	i	26.0	i	i
CC1(C)OCC(N)(CO)CO1	nt	i	i	i	nt
